Compounds with a hit are over-represented: about 1.7% of the library has one in this group of screens.
S1P2 blocker: human S1P2 receptor antagonists, primary screen, cell-based. Sphingosine 1-phosphate receptor 2 (Homo sapiens), O95136. cell-based S1P2 antagonist assay, inhibition at 5 uM. inhibition, % at 5 µM. actives 0.21% (n = 97,000); in the data active = inhibition above about 45%;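 also: CRE beta-lactamase reporter cells expressing human S1P2 stimulated with S1P; 0% = agonist at EC80 alone and 100% = agonist plus reference antagonist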
Rev-RRE block: HIV-1 Rev-RRE binding inhibitors, primary screen, biochemical, FRET, protein-RNA interaction | P05866 | Rev peptide-RRE RNA binding | actives 0.79% (n = 97,000) | inhibition, % at 8 µM | AID 704, 2007;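 active = inhibition above the screen-wide mean plus 3 SD, cut at about 35% in these data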;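 also: 0% = median DMSO wells and 100% = median Neomycin B control wells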
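Probe or stimulus: fluorescein-Rev peptide as binding partner; assay system: Cy5-tagged RRE RNA duplex with fluorescein-tagged Rev peptide; timing: 5 min compound–RNA preincubation, then 15 min with peptide, 25 °C; medium: HEPES pH 7.5 buffer with KCl, MgCl2, NaCl and EDTA; signal: fluorescein-to-Cy5 FRET, 480 nm excitation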
GALR2 blocker: GALR2 antagonists in receptor-expressing cells, primary screen. Galanin receptor type 2 (Homo sapiens), O43603. inhibition, % at 4 µM. actives 0.39% (n = 140,000). antagonist mode; in the data active = inhibition above about 27%;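 also: cells stimulated with galanin 1-16 at roughly its EC80; 0% = agonist challenge control and 100% = basal control without agonist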
GALR2 ag: GALR2 receptor agonists, primary screen, cell-based; Galanin receptor type 2 (Homo sapiens), O43603; GALR2-expressing cells, agonist activation read-out; activation, % (no concentration beside the values); actives 0.48% (n = 140,000); AID 803, 2007; in the data active = activation above about 5%, passing the limit was not always enough;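 also: 0% = vehicle buffer wells and 100% = reference agonist at full effect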
S1P2 ag: S1P2 receptor agonists, primary screen, cell-based; activation, % at 4.5 µM; AID 729, 2007; actives 0.46% (n = 97,000); S1P2-expressing cell line, agonist reporter read-out; in the data active = activation above about 16%;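 also: 0% = vehicle low control and 100% = maximal reference agonist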
EphB4 antag: EphB4-ephrin-B2 interaction antagonists, primary screen, biochemical, TNYL-RAW peptide probe, fluorescence polarization; Ephrin type-B receptor 4 (Homo sapiens), P54760; EphB4 LBD / TNYL-RAW-Alexa532 peptide; inhibition, % at 7 µM; actives 0.15% (n = 97,000); AID 720, 2007;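 active = inhibition above the screen-wide mean inhibition plus 3 SD, cut at about 15% in these data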;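 also: 0% = DMSO wells and 100% = excess unlabeled TNYL-RAW peptide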
Target sequence (P54760 whole entry, looked up, the tested form may be a part): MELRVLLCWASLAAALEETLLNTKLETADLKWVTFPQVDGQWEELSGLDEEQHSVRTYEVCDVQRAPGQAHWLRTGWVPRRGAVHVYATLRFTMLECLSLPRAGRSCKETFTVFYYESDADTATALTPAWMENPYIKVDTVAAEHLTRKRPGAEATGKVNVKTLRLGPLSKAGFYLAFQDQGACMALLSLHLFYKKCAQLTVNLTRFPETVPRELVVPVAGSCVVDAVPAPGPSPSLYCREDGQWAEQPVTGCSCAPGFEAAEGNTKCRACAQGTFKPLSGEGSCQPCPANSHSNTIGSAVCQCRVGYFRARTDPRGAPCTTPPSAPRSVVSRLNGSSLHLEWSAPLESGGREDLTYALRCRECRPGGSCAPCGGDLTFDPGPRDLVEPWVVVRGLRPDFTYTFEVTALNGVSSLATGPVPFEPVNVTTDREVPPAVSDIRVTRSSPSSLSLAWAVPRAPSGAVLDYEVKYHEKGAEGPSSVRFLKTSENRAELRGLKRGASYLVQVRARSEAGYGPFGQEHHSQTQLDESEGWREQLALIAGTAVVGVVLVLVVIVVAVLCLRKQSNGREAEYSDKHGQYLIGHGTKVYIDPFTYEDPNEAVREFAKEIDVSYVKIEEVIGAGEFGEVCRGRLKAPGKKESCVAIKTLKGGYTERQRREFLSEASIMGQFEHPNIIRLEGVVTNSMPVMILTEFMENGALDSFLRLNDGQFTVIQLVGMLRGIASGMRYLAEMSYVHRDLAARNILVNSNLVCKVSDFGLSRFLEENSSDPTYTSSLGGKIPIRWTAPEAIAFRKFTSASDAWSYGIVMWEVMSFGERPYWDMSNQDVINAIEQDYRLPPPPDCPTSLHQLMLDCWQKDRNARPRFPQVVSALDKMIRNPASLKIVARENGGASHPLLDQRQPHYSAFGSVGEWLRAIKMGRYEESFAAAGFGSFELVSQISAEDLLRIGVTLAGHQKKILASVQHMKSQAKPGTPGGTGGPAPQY
The depositor's hits bear a star; · = not tested or not shown; [ ] = another dose, or the depositor's remark.

SMILES | S1P2 blocker | Rev-RRE block | GALR2 blocker | GALR2 ag | S1P2 ag | EphB4 antag
COc1cccc2c(=O)c(C/C=C(/C)Cl)c(C)[nH]c12 | -12 | 2 | -1 | 0 | 0 | -1
C=CCn1c(N)cc(=O)nc1SCC(=O)Nc1ccccc1 | -9 | 10 | -6 | -4 | 80* | -8
C=CCn1c(SCC(=O)Nc2ccccc2)nc2scc(-c3cccs3)c2c1=O | -2 | 9 | -5 | -2 | -1 | 5
N#C/C(=C/c1ccc(N2CCCCCC2)o1)c1ccc(F)cc1 | 80* | 73* | 37* | -2 | -9 | 5
COc1ccc(CCNC(=O)c2ccn[nH]2)cc1OC | -12 | -1 | 4 | -2 | -4 | -2
Cc1ccc2nc3c(c(C(=O)O)c2c1)CCC3 | 5 | 3 | -8 | 0 | -5 | 2
COc1ccc(S(=O)(=O)Nc2ccc(O)c(Sc3ncn[nH]3)c2)cc1 | -24 | 4 | 3 | -1 | 1 | -3
CN1C2C=C3C(C#N)=C(N)C(C#N)(C#N)[C@@H](c4cccs4)C3C1CC2 (stereo partly drawn) | -2 | 16 | 2 | -3 | -1 | 2
Cc1cccc2c(C(=O)O)c3c(nc12)CCCCC3 | 12 | 10 | 3 | -1 | -6 | 17*
Cc1cc(NC(=O)C2C3C(=O)N(Cc4ccc(Cl)cc4)C(C(=O)NCc4ccccc4)C34C=CC2(C)O4)no1 (stereo not drawn) | 9 | 4 | 10 | -1 | -1 | -1
Cc1ccc(N2C(=O)c3cccc4c(N5CCN(C)CC5)ccc(c34)C2=O)c2cccnc12 | 19 | 110*[fluorescence artefact?] | 15 | 1 | -6 | 2
CON/C=C(\C=Nc1ccc(Cl)cc1)c1ncc(C(F)(F)F)cc1Cl | 47* | 14 | -2 | -2 | -5 | 6
CN1Cc2sc(N)c(C#N)c2CC1(C)C | -17 | 77* | 1 | 1 | -1 | -3
O=c1cc(-c2c(F)c(F)c(F)c(F)c2F)oc2ccccc12 | 16 | 2 | 8 | -2 | 1 | 10
Cc1ccc(Cc2cnc(NC(=O)c3ccco3)s2)cc1 | -1 | 10 | -4 | -2 | -2 | 2
CCN(CC)S(=O)(=O)c1ccc(Oc2ccc(S(=O)(=O)N(CC)CC)cc2)cc1 | 72* | 6 | 6 | -1 | -4 | 0
Cc1nn(C)cc1/C=C1\SC(=S)NC1=O | -14 | 2 | -24 | -1 | 3 | 6
Cc1cc(/C=C(/C#N)c2nc3ccccc3[nH]2)c(C)n1-c1cccc([N+](=O)[O-])c1 | -13 | 4 | -3 | 0 | 30* | 1
O=C(CC(O)(c1ccccc1)C(F)(F)F)c1cccs1 (stereo not drawn) | -2 | 6 | -3 | -1 | -3 | 31*[fluorescence artefact?]
O=C(O)c1ccc(NC(=O)c2cccc(N3C(=O)C4C5CCC(C5)C4C3=O)c2)cc1 (stereo not drawn) | · | · | -8 | -1 | · | ·
CCNCCNc1ccc(Cl)cc1[N+](=O)[O-] | -16 | 6 | 5 | -1 | -7 | -7
O=C(CN(Cc1cccs1)C(=O)CSc1nnc(COc2ccccc2)o1)NC1CCCC1 | 17 | 9 | 2 | 0 | -3 | 20*
Cc1cc(=O)oc2cc3c(cc12)OCCO3 | · | · | 10 | -1 | · | ·
CCN(CC)c1ccc(NC(=O)Nc2ccccc2C(F)(F)F)cc1 | -6 | 0 | 10 | -3 | 62* | -7
CC(C)C1N=C2c3ccccc3N=C(SCC(=O)NCCc3ccc(S(N)(=O)=O)cc3)N2C1=O (stereo not drawn) | · | · | 17 | -2 | · | ·
O=C(NC1CCCC1)C(c1ccsc1)N(CCc1ccccc1)C(=O)Cc1cccs1 (stereo not drawn) | · | · | 4 | 6.0* | · | ·
Cn1cc(C(=O)c2ccc(Cl)cc2)cc1-c1nc2ccccc2n1C | 24 | 16 | -9 | -1 | -7 | -1
c1ccc2c(c1)OCCOCCOc1ccccc1OCCOCCO2 | · | · | 14 | -1 | · | ·
Cc1cccn2c(=O)c3cc(C(=O)NC4CCCC4)c(=N)n(C4CCCC4)c3nc12 | · | · | 0 | 5.0* | · | ·
CCn1c2ccccc2c2cc(NC(=O)CSc3nnc(-c4ccc(OC)cc4)n3N)ccc21 | 30 | 10 | 9 | 5.2* | -11 | 12

Screening data as filed in PubChem.
